# Screening data (PubChem)
# This is a sample that favours compounds with a hit; in the whole collection about 2.1% have one here.
# m5-HT2A agonist – mouse HTR2A agonism via beta-arrestin recruitment | P35363 | 360,000 tested, 0.66% active | CHO-K1 mHTR2A beta-arrestin complementation, luminescence; percent of 30 µM serotonin response | activation, % at 7.6 µM;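 active means activation above a run cutoff, the mean activation of all tested compounds plus 3 SD, cut at about 14% in these data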;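 further: 0% = plate median of compound wells and 100% = 30 µM serotonin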
# APJ antagonist – blocks the human apelin receptor APJ | inhibition, % at 20 µM | AID 2521 | 330,000 tested, 0.32% active | CHO-K1 APJ beta-arrestin complementation, luminescence;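 active means inhibition above about 40% at 20 µM, limit read from the data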;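 further: cells challenged with 10 nM apelin-13 agonist together with compound; plate controls were apelin-13 plus DMSO wells for no effect and DMSO wells lacking apelin-13 for full effect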
# EBI2 block – antagonists of human EBI2 receptor | inhibition, % at 5 µM | P32249 | EBI2 beta-arrestin recruitment, luminescence, 7a,25-OHC stimulated | 360,000 tested, 0.81% active | AID 651636; in the data active means inhibition above about 38%;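 further: enzyme fragment complementation signal reports receptor beta-arrestin coupling in cells; 0% = agonist plus DMSO wells and 100% = wells without agonist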
# CCR6 antag – CCR6 (human) receptor antagonism. CHO-K1 CCR6 PathHunter beta-arrestin, luminescence, CCL20-stimulated. inhibition, % at 20 µM. P51684. 340,000 tested, 0.49% active. AID 493098;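 active means compounds whose inhibition of the agonist-driven luminescence signal at 20 µM reaches about 50%, limit read from the data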;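 further: cells stimulated with CCL20 at 14 nM final; plate controls were DMSO with CCL20 for no effect and DMSO without agonist for full effect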
# APJ ag – APJ receptor agonism; P35414; CHO-K1 APJ PathHunter beta-arrestin, luminescence; 0% DMSO wells, 100% apelin; activation, % at 20 µM; 330,000 tested, 0.11% active; AID 2520;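 active means activation more than six SD over the plate average, tested at 20 µM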;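 further: 0% = DMSO alone and 100% = apelin-13 at 10 nM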
#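 Assay system: CHO-K1 cells stably expressing ProLink-tagged human APJ and arrestin–beta-gal acceptor. Compound dosing: 20 µM single point, 1% DMSO. Times: 16-18 h seeding, 90 min dark compound exposure, 60 min detection. Detection: beta-gal luminescence. Evaluation: APJ–arrestin association signal. Controls: negative DMSO alone, positive Apelin-13 at 10 nM.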
# CXCR6 block – CXCR6 (human) receptor inhibition; O00574; CHO-K1 PathHunter CXCR6 beta-arrestin, luminescence; 360,000 tested, 0.36% active; inhibition, % at 20 µM; in the data active means inhibition above about 34%, passing the limit was not always enough;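 further: antagonist mode with CXCL16 agonist at 10 nM final; 0% = 10 nM CXCL16 with DMSO and 100% = unstimulated wells without agonist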
# Target sequence (O00574 whole entry, looked up): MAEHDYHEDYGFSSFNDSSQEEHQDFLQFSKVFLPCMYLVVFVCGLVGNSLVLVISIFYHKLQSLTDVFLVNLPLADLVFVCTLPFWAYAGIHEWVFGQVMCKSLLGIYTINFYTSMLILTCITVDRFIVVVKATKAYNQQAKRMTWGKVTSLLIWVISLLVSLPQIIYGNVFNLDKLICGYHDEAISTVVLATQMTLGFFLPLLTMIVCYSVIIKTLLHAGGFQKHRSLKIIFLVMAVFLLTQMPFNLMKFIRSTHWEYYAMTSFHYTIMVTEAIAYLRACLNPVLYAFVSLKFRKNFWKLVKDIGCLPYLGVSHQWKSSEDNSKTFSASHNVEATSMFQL
# OPRM1 ag – counter-screen for mouse HTR2A agonists: human mu opioid receptor agonists | shares compounds with m5-HT2A agonist | U2OS OPRM1 beta-arrestin PathHunter, luminescence; DMSO 0%, DAMGO 9.3 µM 100% | activation, % at 9.3 µM | 2,300 tested, 5.3% active | AID 624380;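 active means mean activation above the mean of DMSO-only wells plus 3 SD, cut at about 0.5% in these data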
# HTR2A ag conf – mouse HTR2A agonism confirmed; CHO-K1 PathHunter beta-arrestin recruitment, luminescence; DMSO 0%, 30 µM serotonin 100%; 2,300 tested, 19% active; activation, % at 7.6 µM; shares compounds with m5-HT2A agonist;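 active means mean activation across triplicates above the hit threshold derived in the original primary screen, cut at about 15% in these data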
# The depositor's hits bear a star; x = not tested or not shown.
SMILES,m5-HT2A agonist,APJ antagonist,EBI2 block,CCR6 antag,APJ ag,CXCR6 block,OPRM1 ag,HTR2A ag conf
O=C(CNS(=O)(=O)c1ccc(Br)cc1)N1CCN(Cc2ccccc2)CC1,15*,-11,-12,-5,3,-3,0,17*
CCN(CC)S(=O)(=O)c1cc(NC(=O)CN2CCN(c3ccccn3)CC2)ccc1C,32*,5,15,2,-1,1,-1,94*
Nc1ncnc(N)c1N=Nc1ccccc1,21*,11,-4,2,-2,-12,-1,-2
COC(=O)C1CCN(CC(=O)Nc2ccc3c(c2)OCCO3)CC1,32*,16,1,13,-1,-2,-1,42*
CCOc1ccccc1NC1=CC(=O)CC(c2ccccc2)C1 (stereo unspecified),7,-1,15,15,-8,-3,x,x
CCOC(=O)C1=C(CSc2nccn2C)NC(=O)NC1c1cc(C)ccc1C (stereo unspecified),0,-17,5,5,-4,7,x,x
Cc1ccccc1-n1c(=O)cc(N2CCN(C(=O)c3ccco3)CC2)[nH]c1=O,24*,-4,-3,6,5,-6,-1,-2
Cc1ccccc1C(=O)c1cccn1CC(=O)NCc1ccccc1Cl,26*,12,7,20,-5,1,0,5
Cc1ccc(CN2CCN(C(=O)c3ccco3)CC2)cc1,43*,-5,-3,-6,-3,1,-1,121*
O=c1ccc2c(-c3ccccc3)c3ccc(O)cc3oc-2c1,-1,0,3,11,0,-1,x,x
CCc1nc2oc3ccccc3c(=O)c2cc1C(=O)OC,1,x,5,4,x,4,x,x
Cc1ccc2c(c1)C(c1ccccc1)N(C(=O)c1ccc(Br)o1)CC(=O)N2 (stereo unspecified),19*,0,-7,19,3,-4,0,-3
O=C(COc1ccc(S(=O)(=O)NCc2ccccc2)cc1)NCc1cccnc1,-3,-15,-6,9,-4,9,x,x
O=C(Nc1ccccc1C(=O)Nc1nnc(C(F)(F)F)s1)c1ccccc1,14*,10,-8,7,0,-1,0,3
CN1CCc2c(sc3c2c(=O)n(-c2cccc(Cl)c2)c2nncn32)C1,23*,0,-33,0,-1,2,0,2
O=C(CN1C(=O)NC(c2ccccc2)(c2ccccc2)C1=O)NCc1ccco1,15*,4,5,9,-4,7,0,4
C[C@@H]1CN([C@H](C)CO)C(=O)CCCn2nncc2CO[C@H]1CN(C)S(=O)(=O)c1ccccc1,2,x,-3,x,x,0,x,x
O=C(COc1cccc2ccccc12)Nc1cc(Cl)ccc1C(=O)O,-2,2,-3,-7,0,-7,x,x
CCOC(=O)N1CCC(N2C(=O)c3ccccc3C2Nc2cccnc2)CC1 (stereo unspecified),19*,5,-1,1,-4,-3,0,-1
O=C(c1ccco1)N1CCN(Cc2ccccc2F)CC1,20*,-11,-2,-12,0,-4,0,76*
Cc1cc(Br)ccc1NC(=O)C1CCN(C(=O)c2ccco2)CC1,-7,17,6,8,-4,5,x,x
O=C(COc1ccccc1C(=O)O)Nc1cccc2ccccc12,16*,3,2,-5,-2,3,0,-2
Clc1ccccc1CN(Cc1ccccc1)C(c1cccs1)c1nnnn1C1CCCC1 (stereo unspecified),-5,5,30,8,0,1,x,x
Cc1ccc(-c2cc(C(=O)NCc3ccco3)c3ccccc3n2)s1,16*,-1,1,8,-3,5,-1,-5
COc1cc(CNS(=O)(=O)CCl)cc(OC)c1OC,6,5,-1,-5,-3,0,x,x
SMILES,m5-HT2A agonist,APJ antagonist,EBI2 block,CCR6 antag,APJ ag,CXCR6 block,OPRM1 ag,HTR2A ag conf
Cc1cc(NC(=O)COC(=O)C2CCN(S(=O)(=O)c3cccc(Cl)c3Cl)CC2)no1,24*,14,6,-9,-2,-3,-1,-4
Cc1ccsc1C(=O)N1CCN(C(=O)c2ccco2)CC1,17*,-5,-20,-2,-5,-7,-1,-4
CNc1ccc(C(=O)c2ccccc2C(=O)O)cc1[N+](=O)[O-],19*,11,-2,13,-3,8,-1,-3
CCOC(=O)C1CCN(S(=O)(=O)c2cn(C)c(=O)n(C)c2=O)CC1,-3,19,2,-5,7,1,x,x
Cc1cccc(/C(N)=N/OC(=O)c2ccncc2)c1,25*,-13,-5,-1,2,-9,0.6*,1
O=C(Nc1ccn(CCCN2CCN(c3ncccn3)CC2)c(=O)n1)OCc1ccccc1,25*,x,-1,x,x,-7,0,29*
O=C(c1ccc(OCc2cn3ccccc3n2)cc1)N1CCN(S(=O)(=O)c2ccccc2F)CC1,20*,6,-1,3,0,-7,0,-2
Cc1nnc(NC(=O)CSc2nccn2-c2ccc(F)cc2)s1,-5,-7,-10,-5,0,5,x,x
CCCNC(=O)CN1C(=O)c2ccccc2Sc2ncccc21,-4,0,-19,1,-3,-7,x,x
COc1ccc(-c2noc(CN(C)C(=O)c3ccc4c(c3)OCO4)n2)cc1OC,4,-14,-4,5,0,3,x,x
CCCS(=O)(=O)NC(=O)C1(C)CCN1C(=O)Cc1ccc(-c2ccccc2)cc1 (stereo unspecified),17*,x,-12,x,x,-7,0,3
Cc1cccc(C)c1OCC(=O)Nc1ccccc1C(=O)N1CCOCC1,25*,12,-6,15,3,3,-1,1
O=C(CCN1CCN(c2ccccc2)CC1)Nc1ccccc1F,3,14,9,5,-5,14,x,x
COc1ccc(C(=O)N2CC(c3ccc(Cl)cc3)CC2=O)cc1 (stereo unspecified),-3,3,13,2,-9,-1,x,x
O=C(Nc1ccccc1F)c1ccc(CN2CCN(c3ccccc3)CC2)cc1,20*,0,3,18,-1,1,0.8*,95*
COc1cc(/C=N/NC(N)=S)cc(Br)c1OCc1ccccc1F,0,-1,34,31,-3,0,x,x
